The source made the active and inactive calls. The rule behind the calls is not given here.
Experiments:
[1] = target: Serine/threonine-protein kinase PknG (Mycobacterium tuberculosis) (UniProt P9WI73); experiment: Inhibition of Mycobacterium tuberculosis recombinant PKnG expressed in Escherichia coli BL21 (DE3) cells using myelin basic protein substrate at 25 uM by luciferase activity based ADP-Glo-luminescent kinase assay
In short: (§1)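 6-His-PknG from M. tuberculosis genomic DNA cloned into pTriEx4, expressed in E. coli with 0.8 mM IPTG 4 h at 37 °C, purified by Ni2+-NTA then size exclusion. Compounds dissolved in DMSO; assayed with myelin basic protein substrate; ADP formed measured by ADP-Glo luminescence; AX20017 positive control; dose-response series.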

[2] = target: Serine/threonine-protein kinase PknG (Mycobacterium tuberculosis) (UniProt P9WI73); experiment: Inhibition of Mycobacterium tuberculosis recombinant PKnG expressed in Escherichia coli BL21 (DE3) cells using myelin basic protein substrate at 12.5 uM by luciferase activity based ADP-Glo-luminescent kinase assay; in short: as §1
[3] = target: Serine/threonine-protein kinase PknG (Mycobacterium tuberculosis) (UniProt P9WI73); experiment: Inhibition of Mycobacterium tuberculosis recombinant PKnG expressed in Escherichia coli BL21 (DE3) cells using myelin basic protein substrate at 100 uM by luciferase activity based ADP-Glo-luminescent kinase assay; in short: as §1
[4] = target: Serine/threonine-protein kinase PknG (Mycobacterium tuberculosis) (UniProt P9WI73); experiment: Inhibition of Mycobacterium tuberculosis recombinant PKnG expressed in Escherichia coli BL21 (DE3) cells using myelin basic protein substrate at 6.25 uM by luciferase activity based ADP-Glo-luminescent kinase assay; in short: as §1
[5] = Toxicity against macrophages incubated for 48 hrs by resazurin dye reduction assay; format: cell-based, Macrophage
In short: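 Macrophages from subconfluent monolayers seeded ~1 × 10^6 cells/well in RPMI-1640; compounds 100 to 12.5 µM, 48 h at 37 °C, 5% CO2; resazurin added for 4 h, fluorescence 535/590 nm read against untreated wells as % viability; CC50 taken from viability-versus-concentration plot; triplicates.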

[6] = target: Serine/threonine-protein kinase PknG (Mycobacterium tuberculosis) (UniProt P9WI73); experiment: Inhibition of Mycobacterium tuberculosis recombinant PKnG expressed in Escherichia coli BL21 (DE3) cells using myelin basic protein substrate at 3.125 uM by luciferase activity based ADP-Glo-luminescent kinase assay; in short: as §1
[7] = target: Serine/threonine-protein kinase PknG (Mycobacterium tuberculosis) (UniProt P9WI73); experiment: Inhibition of Mycobacterium tuberculosis recombinant PKnG expressed in Escherichia coli BL21 (DE3) cells using myelin basic protein substrate at 50 uM by luciferase activity based ADP-Glo-luminescent kinase assay; in short: as §1
Mycolicibacterium aurum [8] = experiment: Inhibition of FAS2 in recombinant Mycobacterium aurum expressing Mycobacterium tuberculosis H37Rv kas operon in fusion Escherichia coli lacZ gene assessed as increase in beta-galactosidase activity at 50 uM incubated for 12 hrs by lacZ reporter gene assay
In short: (§2)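 Cells washed, sonicated in PBS pH 7.2; equal Bradford-quantified protein incubated with ONPG (4 mg/ml) 30 min at 37 °C, stopped with Na2CO3, read at 410 nm. Triplicates, experiment repeated twice; isoniazid positive control.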

Mycolicibacterium aurum [9] = experiment: Inhibition of FAS2 in recombinant Mycobacterium aurum expressing Mycobacterium tuberculosis H37Rv kas operon in fusion Escherichia coli lacZ gene assessed as increase in beta-galactosidase activity at 100 uM incubated for 12 hrs by lacZ reporter gene assay; in short: as §2
Mycolicibacterium aurum [10] = experiment: Growth inhibition of Mycobacterium aurum expressing Mycobacterium tuberculosis H37Rv kas operon in fusion Escherichia coli lacZ gene at 100 uM incubated for 12 hrs; format: functional; details: read-out: GI
Mycolicibacterium aurum [11] = experiment: Growth inhibition of Mycobacterium aurum expressing Mycobacterium tuberculosis H37Rv kas operon in fusion Escherichia coli lacZ gene at 50 uM incubated for 12 hrs; format: functional; details: read-out: GI
Mycolicibacterium aurum [12] = experiment: Inhibition of FAS2 in recombinant Mycobacterium aurum expressing hsp60 promoter in fusion Escherichia coli lacZ gene assessed as increase in beta-galactosidase activity at 50 uM incubated for 12 hrs by lacZ reporter gene assay
Mycolicibacterium aurum [13] = experiment: Inhibition of FAS2 in recombinant Mycobacterium aurum expressing hsp60 promoter in fusion Escherichia coli lacZ gene assessed as increase in beta-galactosidase activity at 100 uM incubated for 12 hrs by lacZ reporter gene assay

Serine/threonine-protein kinase PknG (Mycobacterium tuberculosis), sequence (P9WI73 whole entry, the tested form may be a part): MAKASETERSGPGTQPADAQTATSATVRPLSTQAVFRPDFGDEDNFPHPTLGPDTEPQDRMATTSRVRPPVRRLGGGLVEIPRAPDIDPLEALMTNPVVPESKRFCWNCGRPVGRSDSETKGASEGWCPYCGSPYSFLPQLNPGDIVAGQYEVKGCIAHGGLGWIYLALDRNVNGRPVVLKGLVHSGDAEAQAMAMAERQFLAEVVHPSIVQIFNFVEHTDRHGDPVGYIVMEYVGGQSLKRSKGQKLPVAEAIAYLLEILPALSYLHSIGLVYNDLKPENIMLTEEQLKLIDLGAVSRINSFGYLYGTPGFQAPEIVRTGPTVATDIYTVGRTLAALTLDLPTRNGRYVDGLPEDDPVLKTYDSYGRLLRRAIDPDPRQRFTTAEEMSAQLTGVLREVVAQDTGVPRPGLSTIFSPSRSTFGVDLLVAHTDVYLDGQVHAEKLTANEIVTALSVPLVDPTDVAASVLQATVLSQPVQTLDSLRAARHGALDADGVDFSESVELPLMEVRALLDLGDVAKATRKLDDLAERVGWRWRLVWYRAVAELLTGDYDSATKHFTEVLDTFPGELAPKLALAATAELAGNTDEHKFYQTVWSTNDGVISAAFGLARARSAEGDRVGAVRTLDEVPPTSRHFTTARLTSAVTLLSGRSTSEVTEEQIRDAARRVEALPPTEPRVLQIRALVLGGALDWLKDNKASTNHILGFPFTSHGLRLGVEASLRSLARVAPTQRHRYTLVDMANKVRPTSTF

CC(C)c1ccc(-c2cc(-c3ccc(OCc4cn(Cc5ccccc5)nn4)cc3O)nc(N)n2)cc1
inhibition [1]: 0% | inhibition [2]: 0% | inhibition [3]: 28% | inhibition [4]: 0% | CC50 at 48 h [5]: > 100 µM | inhibition [6]: 0% | inhibition [7]: 16%

CCCCCCn1cc(COc2ccc(-c3cc(-c4cccc5ccccc45)nc(N)n3)c(O)c2)nn1
inhibition [3]: 11%

CC(=O)c1ccc(OCc2cn(Cc3ccccc3)nn2)cc1O
inhibition (Mycolicibacterium aurum [8]): inactive | inhibition (Mycolicibacterium aurum [9]): inactive | inhibition of growth at 100 µM (Mycolicibacterium aurum [10]): 75.9% | inhibition of growth at 50 µM (Mycolicibacterium aurum [11]): 23.7%

CCCCCCn1cc(COc2ccc(-c3cc(-c4c(F)cccc4Cl)nc(N)n3)c(O)c2)nn1
inhibition [3]: 11%

Nc1nc(-c2ccc(OCc3cn(Cc4ccccc4)nn3)cc2O)cc(-c2c(F)cccc2Cl)n1
inhibition [3]: 12%

CC(C)c1ccc(-c2cc(-c3ccc(OCc4cn(Cc5ccc(Br)cc5)nn4)cc3O)nc(N)n2)cc1
inhibition [3]: 5%

O=C1CC(c2ccc(Br)cc2)Oc2cc(OCc3cn(Cc4ccc(Br)cc4)nn3)ccc21 (configuration not stated)
inhibition (Mycolicibacterium aurum [8]): inactive | inhibition (Mycolicibacterium aurum [9]): inactive | inhibition of growth at 100 µM (Mycolicibacterium aurum [10]): 70.6% | CC50 at 48 h [5]: 87.5 µM | inhibition of growth at 50 µM (Mycolicibacterium aurum [11]): 50%

CCCCCCn1cc(COc2ccc(-c3cc(-c4ccc(OC)cc4)nc(N)n3)c(O)c2)nn1
inhibition [3]: 4%

CC(=O)c1ccc(OCc2cn(Cc3ccc(Br)cc3)nn2)cc1O
inhibition (Mycolicibacterium aurum [8]): inactive | inhibition (Mycolicibacterium aurum [9]): inactive | inhibition of growth at 100 µM (Mycolicibacterium aurum [10]): 73.7% | inhibition of growth at 50 µM (Mycolicibacterium aurum [11]): 70.4%

CCCCCCn1cc(COc2ccc(-c3cc(-c4ccc(Cl)cc4)nc(N)n3)c(O)c2)nn1
inhibition [1]: 0% | inhibition [3]: 43% | inhibition [4]: 0% | CC50 at 48 h [5]: 30.3 µM | inhibition [6]: 0% | inhibition [7]: 0%

CCCCCCn1cc(COc2ccc3c(c2)OC(c2ccc(Br)cc2)CC3=O)nn1 (configuration not stated)
inhibition (Mycolicibacterium aurum [12]): inactive | inhibition (Mycolicibacterium aurum [8]): Active | inhibition (Mycolicibacterium aurum [9]): Active | inhibition of growth at 100 µM (Mycolicibacterium aurum [10]): 75.1% | CC50 at 48 h [5]: 20.3 µM | inhibition of growth at 50 µM (Mycolicibacterium aurum [11]): 68.9% | inhibition (Mycolicibacterium aurum [13]): inactive

NC(=O)C1=C(NC(=O)C2CC2)CC2=C1CCCC2
inhibition [1]: 22% | inhibition [2]: 12% | inhibition [7]: 24%

O=C(/C=C/c1ccccc1)c1ccc(OCc2cn(Cc3ccccc3)nn2)cc1O
inhibition (Mycolicibacterium aurum [12]): inactive | inhibition (Mycolicibacterium aurum [8]): Active | inhibition (Mycolicibacterium aurum [9]): Active | inhibition of growth at 100 µM (Mycolicibacterium aurum [10]): 88% | CC50 at 48 h [5]: 80 µM | inhibition of growth at 50 µM (Mycolicibacterium aurum [11]): 49.9% | inhibition (Mycolicibacterium aurum [13]): inactive

CCCCCCn1cc(COc2ccc(C(C)=O)c(O)c2)nn1
inhibition (Mycolicibacterium aurum [8]): inactive | inhibition (Mycolicibacterium aurum [9]): inactive | inhibition of growth at 100 µM (Mycolicibacterium aurum [10]): 91.8% | inhibition of growth at 50 µM (Mycolicibacterium aurum [11]): 93.1%

Nc1nc(-c2ccc(Br)cc2)cc(-c2ccc(OCc3cn(Cc4ccc(Br)cc4)nn3)cc2O)n1
inhibition [1]: 0% | inhibition [2]: 0% | inhibition [3]: 19% | inhibition [4]: 0% | inhibition [6]: 5% | inhibition [7]: 0%

Nc1nc(-c2ccccc2)cc(-c2ccc(OCc3cn(Cc4ccccc4)nn3)cc2O)n1
inhibition [1]: 14% | inhibition [2]: 18% | inhibition [3]: 29% | inhibition [4]: 4% | CC50 at 48 h [5]: 76.5 µM | inhibition [6]: 5% | inhibition [7]: 37%

Nc1nc(-c2ccc(OCc3cn(Cc4ccccc4)nn3)cc2O)cc(-c2cccc3ccccc23)n1
inhibition [1]: 7% | inhibition [2]: 11% | inhibition [3]: 35% | inhibition [4]: 9% | CC50 at 48 h [5]: 71.3 µM | inhibition [6]: 0% | inhibition [7]: 25%

C#CCOc1ccc(-c2cc(-c3ccc(OCc4cn(CCCCCC)nn4)cc3O)nc(N)n2)cc1
inhibition [3]: 17%

O=C(/C=C/c1c(F)cccc1Cl)c1ccc(OCc2cn(Cc3ccc(Br)cc3)nn2)cc1O
inhibition (Mycolicibacterium aurum [12]): inactive | inhibition (Mycolicibacterium aurum [8]): Active | inhibition (Mycolicibacterium aurum [9]): Active | inhibition of growth at 100 µM (Mycolicibacterium aurum [10]): 83% | CC50 at 48 h [5]: 65.8 µM | inhibition of growth at 50 µM (Mycolicibacterium aurum [11]): 53.1% | inhibition (Mycolicibacterium aurum [13]): inactive

Nc1nc(-c2ccc(Cl)cc2)cc(-c2ccc(OCc3cn(Cc4ccccc4)nn3)cc2O)n1
inhibition [1]: 19% | inhibition [2]: 5% | inhibition [3]: 53% | inhibition [4]: 5% | CC50 at 48 h [5]: 66.6 µM | inhibition [6]: 4%

CCCCCCn1cc(COc2ccc(C(=O)/C=C/c3c(F)cccc3Cl)c(O)c2)nn1
inhibition (Mycolicibacterium aurum [12]): inactive | inhibition (Mycolicibacterium aurum [8]): Active | inhibition (Mycolicibacterium aurum [9]): Active | inhibition of growth at 100 µM (Mycolicibacterium aurum [10]): 79.1% | CC50 at 48 h [5]: > 100 µM | inhibition of growth at 50 µM (Mycolicibacterium aurum [11]): 71.6% | inhibition (Mycolicibacterium aurum [13]): inactive

COc1ccc(-c2cc(-c3ccc(OCc4cn(Cc5ccccc5)nn4)cc3O)nc(N)n2)cc1
inhibition [1]: 9% | inhibition [2]: 10% | inhibition [3]: 43% | inhibition [4]: 0% | CC50 at 48 h [5]: 42.7 µM | inhibition [6]: 6% | inhibition [7]: 43%

CC(C)c1ccc(C2CC(=O)c3ccc(OCc4cn(Cc5ccccc5)nn4)cc3O2)cc1 (configuration not stated)
inhibition (Mycolicibacterium aurum [12]): inactive | inhibition (Mycolicibacterium aurum [8]): Active | inhibition (Mycolicibacterium aurum [9]): Active | inhibition of growth at 100 µM (Mycolicibacterium aurum [10]): 79.3% | CC50 at 48 h [5]: 23.8 µM | inhibition of growth at 50 µM (Mycolicibacterium aurum [11]): 54.7% | inhibition (Mycolicibacterium aurum [13]): inactive

CCCCCCn1cc(COc2ccc3c(c2)OC(c2ccc(OC)cc2)CC3=O)nn1 (configuration not stated)
inhibition (Mycolicibacterium aurum [12]): inactive | inhibition (Mycolicibacterium aurum [8]): Active | inhibition (Mycolicibacterium aurum [9]): Active | inhibition of growth at 100 µM (Mycolicibacterium aurum [10]): 65.7% | CC50 at 48 h [5]: 57.5 µM | inhibition of growth at 50 µM (Mycolicibacterium aurum [11]): 55.9% | inhibition (Mycolicibacterium aurum [13]): inactive

CCCCCCn1cc(COc2ccc(C(=O)/C=C/c3ccc(Br)cc3)c(O)c2)nn1
inhibition (Mycolicibacterium aurum [8]): inactive | inhibition (Mycolicibacterium aurum [9]): inactive | inhibition of growth at 100 µM (Mycolicibacterium aurum [10]): 76.5% | CC50 at 48 h [5]: > 100 µM | inhibition of growth at 50 µM (Mycolicibacterium aurum [11]): 69.6%

Nc1nc(-c2ccccc2)cc(-c2ccc(OCc3cn(Cc4ccc(Br)cc4)nn3)cc2O)n1
inhibition [1]: 9% | inhibition [2]: 0% | inhibition [3]: 41% | CC50 at 48 h [5]: > 100 µM | inhibition [7]: 17%

CCCCCCn1cc(COc2ccc(-c3cc(-c4ccc(C(C)C)cc4)nc(N)n3)c(O)c2)nn1
inhibition [3]: 5%

Nc1nc(-c2ccc(OCc3cn(Cc4ccc(Br)cc4)nn3)cc2O)cc(-c2cccc3ccccc23)n1
inhibition [1]: 0% | inhibition [2]: 0% | inhibition [3]: 34% | inhibition [4]: 2% | CC50 at 48 h [5]: > 100 µM | inhibition [6]: 0% | inhibition [7]: 3%

— ChEMBL document CHEMBL2069213, “Synthesis and evaluation of small libraries of triazolylmethoxy chalcones, flavanones and 2-aminopyrimidines as inhibitors of mycobacterial FAS-II and PknG” (Bioorg Med Chem, 2012)
